Laboratory results as given in ChEMBL document CHEMBL4024803, “New Steroidal 4-Aminoquinolines Antagonize Botulinum Neurotoxin Serotype A in Mouse Embryonic Stem Cell Derived Motor Neurons in Postintoxication Model” (J Med Chem, 2018).

Experiments:
[1] = Distribution co-efficient, log D of the compound at pH 10 by reversed-phase thin-layer chromatographic method; assay type: physicochemical; details: buffer
Method in brief: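 Reversed-phase thin-layer chromatography at pH 10, mobile phase acetone/NH3/H2O (85/5/10).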

[2] = biological target: T1, Botulinum neurotoxin type A (Clostridium botulinum, UniProt P0DPI0); assay: (§1) Inhibition of Clostridium botulinum BoNT/A light chain using P39 as substrate preincubated for 10 mins followed by substrate addition measured after 10 mins by HPLC method
[3] = biological target: Botulinum neurotoxin type A (Clostridium botulinum) (UniProt P0DPI0); assay: as §1
[4] = biological target: Botulinum neurotoxin type A (Clostridium botulinum) (UniProt P0DPI0); assay: Inhibition of Clostridium botulinum BoNT/A holotoxin-mediated SNAP-25 cleavage in mouse HBG3 cell-derived motor neurons assessed as full length of SNAP-25 at 20 uM treated at 30 mins post intoxication by Western blot method relative to control; parameters: scale not given: the % may be the effect or the level left
[5] = biological target: Botulinum neurotoxin type A (Clostridium botulinum) (UniProt P0DPI0); assay: Inhibition of Clostridium botulinum BoNT/A holotoxin-mediated SNAP-25 cleavage in mouse HBG3 cell-derived motor neurons assessed as full length of SNAP-25 at 20 uM treated at 60 mins post intoxication by Western blot method relative to control; parameters: scale not given: the % may be the effect or the level left
[6] = biological target: Botulinum neurotoxin type A (Clostridium botulinum) (UniProt P0DPI0); assay: Inhibition of Clostridium botulinum BoNT/A light chain at 20 uM using P39 as substrate preincubated for 10 mins followed by substrate addition measured after 10 mins by HPLC method relative to control
Method in brief: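 Purified BoNT/A light chain (20 nM) with 0.2 mg/mL BSA in 50 mM HEPES pH 7.4, preincubated with compound for 10 min at room temperature. Cleavage fragments were separated by reversed-phase HPLC (214/280 nm). Percent inhibition was taken from fragment peak areas with vs without compound. Mean of three experiments.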

[7] = biological target: Botulinum neurotoxin type A (Clostridium botulinum) (UniProt P0DPI0); assay: Inhibition of Clostridium botulinum BoNT/A holotoxin-mediated SNAP-25 cleavage in mouse HBG3 cell-derived motor neurons assessed as full length of SNAP-25 at 10 uM preincubated for 30 mins followed by intoxication measured after 4 hrs by Western blot method relative to control; parameters: scale not given: the % may be the effect or the level left
[8] = biological target: Botulinum neurotoxin type A (Clostridium botulinum) (UniProt P0DPI0); assay: Inhibition of Clostridium botulinum BoNT/A holotoxin-mediated SNAP-25 cleavage in mouse HBG3 cell-derived motor neurons assessed as full length of SNAP-25 at 20 uM preincubated for 30 mins followed by intoxication measured after 4 hrs by Western blot method relative to control; parameters: scale not given: the % may be the effect or the level left
[9] = biological target: T1, Botulinum neurotoxin type A; assay: (§2) Inhibition of Clostridium botulinum BoNT/A holotoxin-mediated SNAP-25 cleavage in mouse HBG3 cell-derived motor neurons preincubated for 30 mins followed by intoxication measured after 4 hrs by Western blot method
[10] = biological target: Botulinum neurotoxin type A (Clostridium botulinum) (UniProt P0DPI0); assay: as §2
Mus musculus [11] = assay: In vivo inhibition of Clostridium botulinum BoNT/A in CD1 mouse assessed as mouse survival at 1 mg/kg, ip administered 3 hrs post intoxication measured over 24 hrs relative to control; assay type: functional
[12] = Distribution co-efficient, log D of the compound at pH 1 by reversed-phase thin-layer chromatographic method; assay type: physicochemical; details: buffer
Method in brief: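 Reversed-phase thin-layer chromatography at pH 1, mobile phase MeOH/HCl (70/30).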

Mus musculus [13] = assay: Toxicity in mouse assessed as effect on appearance at 160 mg/kg, po administered for 3 days measured 2 times a day for 30 days; assay type: organism-based; details: in vivo, 720 h
Method in brief: (§3)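 Groups of five healthy mice were dosed per os for three consecutive days, suspended in 0.5% hydroxyethylcellulose–0.1% Tween 80. Behaviour and appearance were monitored twice daily for 30 days, with survival assessed at 30 days. Non-toxic was defined as all 5 surviving with normal appearance and behaviour.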

Mus musculus [14] = assay: Toxicity in mouse assessed as effect on behavior at 160 mg/kg, po administered for 3 days measured 2 times a day for 30 days; assay type: organism-based; details: in vivo, 720 h; method in brief: as §3
Mus musculus [15] = assay: Toxicity in mouse assessed as effect on survival at 160 mg/kg, po administered for 3 days measured after 30 days; assay type: organism-based; details: in vivo, 720 h; method in brief: as §3
[16] = biological target: Botulinum neurotoxin type A (Clostridium botulinum) (UniProt P0DPI0); assay: Inhibition of Clostridium botulinum BoNT/A holotoxin-mediated SNAP-25 cleavage in mouse HBG3 cell-derived motor neurons assessed as full length of SNAP-25 at 64 uM treated at 30 mins post intoxication by Western blot method relative to control; parameters: scale not given: the % may be the effect or the level left
[17] = biological target: Botulinum neurotoxin type A (Clostridium botulinum) (UniProt P0DPI0); assay: Inhibition of Clostridium botulinum BoNT/A holotoxin-mediated SNAP-25 cleavage in mouse HBG3 cell-derived motor neurons assessed as full length of SNAP-25 at 16 uM treated at 30 mins post intoxication by Western blot method relative to control; parameters: scale not given: the % may be the effect or the level left
[18] = biological target: Botulinum neurotoxin type A (Clostridium botulinum) (UniProt P0DPI0); assay: Inhibition of Clostridium botulinum BoNT/A holotoxin-mediated SNAP-25 cleavage in mouse HBG3 cell-derived motor neurons assessed as full length of SNAP-25 at 8 uM preincubated for 30 mins followed by intoxication measured after 4 hrs by Western blot method relative to control; parameters: scale not given: the % may be the effect or the level left
[19] = biological target: Botulinum neurotoxin type A (Clostridium botulinum) (UniProt P0DPI0); assay: Inhibition of Clostridium botulinum BoNT/A holotoxin-mediated SNAP-25 cleavage in mouse HBG3 cell-derived motor neurons assessed as full length of SNAP-25 at 16 uM preincubated for 30 mins followed by intoxication measured after 4 hrs by Western blot method relative to control; parameters: scale not given: the % may be the effect or the level left

SMILES | chromatographic logD [1] | IC50 [2] | inhibition [3] | Activity [4] | Activity [5] | inhibition [6] | Activity [7] | Activity [8] | IC50 [9] | inhibition [10] | survival at 1 mg/kg (Mus musculus [11]) | chromatographic logD [12] | Activity (Mus musculus [13]) | Activity (Mus musculus [14]) | Activity (Mus musculus [15]) | Activity [16] | Activity [17] | Activity [18] | Activity [19]
CC(CCN(C)CC12CC3CC(CC(C3)C1)C2)Nc1ccnc2cc(Cl)ccc12 (configuration not stated) | 3.47 | 11.7 µM | Dose-dependent effect | 15% | 16% | 67% | 63% | 72% | < 10 µM | Dose-dependent effect |  |  |  |  |  |  |  |  | 
O=C(N/N=C/c1cc(O)c(O)cc1O)c1cc2ccccc2cc1O |  |  |  |  |  |  |  |  |  |  | 30% |  |  |  |  |  |  |  | 
CN(CCCNc1ccnc2cc(Cl)ccc12)CC12CC3CC(CC(C3)C1)C2 | 3.24 | 8.8 µM | Dose-dependent effect | 46% | 39% | 71% | 51% | 56% |  | Dose-dependent effect |  |  |  |  |  |  |  |  | 
CC(=O)O[C@H]1C[C@H]2[C@@H]([C@H](OC(C)=O)C[C@@H]3C[C@H](N)CC[C@@]32C)[C@@H]2CC[C@H]([C@H](C)CCCNC(C)CCCNc3ccnc4ccccc34)[C@@]12C (mixture of isomers) |  | 3 µM | Dose-dependent effect | 50% | 22% | 75% | 86% | 87% |  | Dose-dependent effect |  | 2.21 |  |  |  |  |  |  | 
CC(=O)O[C@H]1C[C@H]2[C@@H]([C@H](OC(C)=O)C[C@@H]3C[C@H](N)CC[C@@]32C)[C@@H]2CC[C@H]([C@H](C)CCCNCCCC(C)Nc3ccnc4ccccc34)[C@@]12C (mixture of isomers) |  | 2.7 µM | Dose-dependent effect | 38% | 22% | 71% | 67% | 69% |  | Dose-dependent effect |  | 2.28 |  |  |  |  |  |  | 
N#Cc1ccc(-c2ccc(-c3ccc(CNCCCCCCCCNc4ccnc5ccccc45)cc3)s2)cc1 |  | 6.8 µM | Dose-dependent effect | 20% | 19% | 77% | 31% | 70% | 10 to 20 µM | Dose-dependent effect |  | 3.42 | Non-Toxic | Non-Toxic | Non-Toxic |  |  |  | 
CC(CCCN(C)Cc1ccc(-c2csc3ccc(C#N)cc23)cc1)Nc1ccnc2ccccc12 (configuration not stated) | 3.42 |  |  |  |  | 27% | 59% | 64% | 10 to 20 µM | Dose-dependent effect |  |  |  |  |  |  |  |  | 
CC(=O)O[C@H]1C[C@H]2[C@@H]([C@H](OC(C)=O)C[C@@H]3C[C@H](N)CC[C@@]32C)[C@@H]2CC[C@H]([C@H](C)CCCNCCCCNc3ccnc4ccccc34)[C@@]12C |  | 5.7 µM | Dose-dependent effect | 48% | 49% | 80% | 28% | 67% | 10 to 20 µM | Dose-dependent effect |  | 2.14 |  |  |  |  |  |  | 
C[C@H](CCCNCCCCNc1ccnc2cc(Cl)ccc12)[C@H]1CC[C@H]2[C@@H]3[C@H](O)C[C@@H]4C[C@H](N)CC[C@]4(C)[C@H]3C[C@H](O)[C@]12C |  |  |  |  |  | 48% | 46% |  | 8 to 16 µM | Dose-dependent effect |  | 2.97 |  |  |  | 69% | 49% | 58% | 58%
CN(CCCCCCCCNc1ccnc2ccccc12)Cc1ccc(-c2ccc(-c3ccc(C#N)cc3)s2)cc1 |  |  |  | 34% | 22% | 35% | 54% | 60% | 5 to 10 µM | Dose-dependent effect |  | 3.33 | Non-Toxic | Non-Toxic | Non-Toxic |  |  |  | 
CC(CCCNc1ccnc2ccccc12)NCc1ccc(-c2csc3ccc(F)cc23)cc1 (configuration not stated) | 3.85 | 7.4 µM | Dose-dependent effect | 16% | 17% | 75% | 58% | 68% | 10 to 20 µM | Dose-dependent effect |  |  | Non-Toxic | Non-Toxic | Non-Toxic |  |  |  | 
CC(=O)O[C@H]1C[C@H]2[C@@H]([C@H](OC(C)=O)C[C@@H]3C[C@H](NCCCCCCNc4ccnc5cc(Cl)ccc45)CC[C@@]32C)[C@@H]2CC[C@H]([C@H](C)CCCNCCCCCCNc3ccnc4cc(Cl)ccc34)[C@@]12C |  | 12.4 µM | Dose-dependent effect | 36% | 20% | 90% | 70% | 84% |  | Dose-dependent effect |  |  |  |  |  |  |  |  | 
N#Cc1ccc(-c2ccc(-c3cccc(CNCCCCCCNc4ccnc5ccccc45)c3)s2)cc1 |  | 8.7 µM | Dose-dependent effect |  |  | 68% | 46% | 71% |  | Dose-dependent effect |  | 3.08 |  |  |  |  |  |  | 
CC(=O)O[C@H]1C[C@H]2[C@@H]([C@H](OC(C)=O)C[C@@H]3C[C@H](N)CC[C@@]32C)[C@@H]2CC[C@H]([C@H](C)CCCN(C)CCCC(C)Nc3ccnc4ccccc34)[C@@]12C (mixture of isomers) |  | 0.7 µM | Dose-dependent effect |  |  | 85% | 20% | 41% |  | Dose-dependent effect |  | 2.38 |  |  |  |  |  |  | 
